A selection: hits, their analogues and other compounds. The true share with any hit is near 2.9%.
DDE Tn6 FP inh: inhibitors of Tn6 peptide binding to fibrin DD(E), primary screen, biochemical, fluorescence polarization, human fibrin, Tn6 probe; Fibrinogen beta chain (Homo sapiens), P02675; Fibrin DD(E) TRITC-Tn6 fluorescence polarization displacement; inhibition, % at 8.3 µM; 370,000 compounds, 0.21% hits; AID 720509, 2013;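 active means inhibition above a per-campaign cutoff: mean of compounds within control limits plus 3 SD, cut at about 15% in these data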
Target sequence (P02675 whole entry, looked up): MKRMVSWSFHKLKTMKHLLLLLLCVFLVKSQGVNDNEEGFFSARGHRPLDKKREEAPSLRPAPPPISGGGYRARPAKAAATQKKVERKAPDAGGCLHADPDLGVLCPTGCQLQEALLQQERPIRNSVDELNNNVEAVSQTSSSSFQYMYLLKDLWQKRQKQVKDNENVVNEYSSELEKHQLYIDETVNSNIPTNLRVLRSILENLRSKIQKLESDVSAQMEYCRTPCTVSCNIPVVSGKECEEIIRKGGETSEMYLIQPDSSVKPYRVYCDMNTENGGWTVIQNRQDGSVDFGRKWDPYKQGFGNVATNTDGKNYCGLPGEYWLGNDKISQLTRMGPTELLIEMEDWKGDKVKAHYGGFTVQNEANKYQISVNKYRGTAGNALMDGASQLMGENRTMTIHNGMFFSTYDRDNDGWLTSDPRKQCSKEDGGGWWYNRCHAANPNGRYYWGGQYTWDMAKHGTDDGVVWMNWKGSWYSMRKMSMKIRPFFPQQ
CendR NRP1 mod: modulators of CendR peptide binding to NRP-1, primary screen, biochemical, fluorescence polarization, uHTS; 360,000 compounds, 0.85% hits; FAM-RPARPAR peptide binding to NRP-1; inhibition, % at 25 µM; AID 602438, 2012; Neuropilin-1 (Homo sapiens), O14786;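 active means inhibition or corrected inhibition above about 18%, plus a signal ratio from 0.5 to 1.5, limit read from the data, passing the limit was not always enough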
CRFBP-R2 agonist: agonists of CRF-BP/CRF-R2 complex, primary screen, cell-based, HEK293, calcium dye fluorescence, uHTS. calcium dye fluorescence (FLIPR); percent of saturating CRF peptide response. 350,000 compounds, 0.46% hits. activation, % at 13.2 µM. AID 588473, 2011. CRF-binding protein / CRF receptor 2 complex (human);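 active means activation of at least 50%, plus an integration ratio under a set limit after plate pattern correction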
KLK7 zymogen act: proKLK7 zymogen activators, primary screen, biochemical, fluorescence intensity; Kallikrein-7 (Homo sapiens), P49862; purified proKLK7, EDANS-DABCYL substrate fluorescence; 100% is mature enzyme control, 0% vehicle; activation, % at 7 µM; 370,000 compounds, 0.9% hits; AID 652039, 2013;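 active means activation above the mean of all tested compounds plus 3 SD, computed per campaign excluding outliers beyond control limits, cut at about 13% in these data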
Target sequence (P49862 whole entry, looked up): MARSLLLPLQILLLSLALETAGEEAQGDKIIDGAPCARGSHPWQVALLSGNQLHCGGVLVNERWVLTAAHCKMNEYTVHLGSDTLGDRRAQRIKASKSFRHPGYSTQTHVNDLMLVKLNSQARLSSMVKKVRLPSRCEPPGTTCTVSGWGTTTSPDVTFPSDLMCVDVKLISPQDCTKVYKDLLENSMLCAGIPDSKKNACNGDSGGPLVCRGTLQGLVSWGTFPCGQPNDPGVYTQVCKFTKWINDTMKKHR
DDE Tn7 FP inh: inhibitors of Tn7 peptide binding to fibrin DD(E), primary screen, biochemical, fluorescence polarization, human fibrin, Tn7 probe; 370,000 compounds, 0.13% hits; inhibition, % at 8.3 µM; Fibrinogen beta chain (Homo sapiens), P02675; FP displacement of FITC-Tn7 peptide from fibrin DD(E); 0% = median of compound wells per plate;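 active means inhibition above the mean of compounds falling within the control limits plus 3 SD of them, cut at about 14% in these data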
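Measure: % inhibition scaled between sample-field median and high-control FP; Test system: human fibrin DD(E); Quantity: 2 µM final DD(E) protein; Doses: one dose, 8.3 µM nominal; Schedule: compound with protein 10 min, then 3 h after probe, room temperature; Detection: fluorescence polarization; Medium: Tris buffer with calcium and detergent, pH 7.8.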
CRFR2-BP antag: antagonists of CRF-BP/CRF-R2 complex, primary screen, cell-based, HEK293, calcium dye fluorescence, uHTS | 350,000 compounds, 0.59% hits | AID 588475, 2011 | CRF-induced calcium fluorescence | inhibition, % at 11.8 µM;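 active means inhibition of the ligand-induced calcium signal above about 50% at the single tested concentration, limit read from the data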
Of the large screens only hits and unclear results are named; the others gave an inactive call.

C[C@H](O)[C@@H]1C(=O)N2CCc3c([nH]c4cccc(-c5ccccc5)c34)[C@@H]2C[C@@H]1N(C)C(=O)c1ccco1	none (no result: CendR NRP1 mod, CRFBP-R2 agonist, CRFR2-BP antag)
CCOC(=O)[C@H]1[C@H]2COc3ccc(C)cc3[C@@H]2N2C(=O)CN(Cc3ccc(Cl)cc3)C(=O)[C@@]12C	none
COC(=O)CCc1c(C)[nH]c(C(=O)OCc2ccccc2)c1C	CendR NRP1 mod 20
CCC(C)(C)n1nnnc1C(c1cccc(C#N)c1)N1CCN(c2cccc(C)c2C)CC1 (stereo not drawn)	CRFR2-BP antag 51
CCOC(=O)N1CCN(C(=O)C[C@H]2C[C@@]3(C(=O)OC)C(=C[C@H](C(C)C)O[C@@H]3C3CC3)N(Cc3cccc4ccccc34)C2=O)CC1	none (no result: CendR NRP1 mod, CRFBP-R2 agonist, CRFR2-BP antag)
O=C(COC(=O)COc1ccc(Cl)cc1Br)NCc1cccs1	CRFR2-BP antag 52.8
Cc1ccc2nc(NCCCO)nc(-c3ccccc3)c2c1	none
C[C@H]1[C@@H](OC(=O)Nc2ccc(C(F)(F)F)cc2)CC[C@@]23CCCN2C(=O)CCC[C@@H]13	none (no result: CendR NRP1 mod, CRFBP-R2 agonist, KLK7 zymogen act, CRFR2-BP antag)
C[C@]12c3[nH]c4ccccc4c3CCN1C(=O)C(CC(=O)NCC13CC4CC(CC(C4)C1)C3)C[C@@H]2C(=O)N1CCCCC1 (stereo partly drawn)	none
Cn1c(SCCS(=O)(=O)c2ccc(Cl)cc2)nnc1-c1ccccc1	CendR NRP1 mod 32
C=CCn1c(-c2ccc(N)cc2)nc2ccccc21	none
Cc1cc(C)nc(NC(=S)N2CCN(c3ncc(C(F)(F)F)cc3Cl)CC2)c1	none (no result: CendR NRP1 mod, CRFBP-R2 agonist, KLK7 zymogen act, CRFR2-BP antag)
O=C1CSC(c2cn(-c3ccccc3)nc2-c2cc3ccccc3oc2=O)N1Cc1ccccc1 (stereo not drawn)	none
CN(CC(=O)Nc1cccc(F)c1)C(=O)Cn1c(=O)oc2ccccc21	CendR NRP1 mod 23
COC(=O)CCCC1=CC2=CC(=O)C(C)(OC(=O)c3cccs3)C(=O)C2=CN1CCCOC(C)C (stereo not drawn)	CendR NRP1 mod 27.9
Cc1cc(OCC(=O)NCCCn2ccnc2)c2c(C)cc(=O)oc2c1	CendR NRP1 mod 20
O=C1CC(N2CCN(Cc3ccc4c(c3)OCO4)CC2)C(=O)N1c1cccc(Cl)c1 (stereo not drawn)	CendR NRP1 mod 37
CSc1ncccc1C(=O)N(C)CC(=O)Nc1cccc(F)c1	CRFR2-BP antag 100
O=C(CSc1nc2ccccc2c(=O)n1-c1ccc(Cl)cc1)NNC(=S)Nc1ccccc1	none (no result: CendR NRP1 mod, CRFBP-R2 agonist, CRFR2-BP antag)
Cc1ccc(-c2cc(-c3nnc(SCC(=O)N4c5ccccc5Sc5ccc(Cl)cc54)n3N)[nH]n2)cc1	none (no result: CendR NRP1 mod, CRFBP-R2 agonist, CRFR2-BP antag)
O=C(O)CN1C(c2ccccc2O)Nc2ccc(Br)cc2C1c1ccccc1 (stereo not drawn)	CRFR2-BP antag 63.3
O=C(NCc1ccc(F)cc1)c1cccnc1C(=O)O	CendR NRP1 mod 27
N#Cc1c2ccc(O)cc2n2ccccc12	CendR NRP1 mod 31.3, CRFBP-R2 agonist 72.5
O=C1C=C(NCc2ccco2)C2(CCCCC2)O1	CendR NRP1 mod 22.7
COc1ccc(S(=O)(=O)/N=C2\C=C(Nc3ccc(O)cc3)C(=O)c3ccccc32)cc1	none
CC1CCN(CCCn2c(=S)[nH]c3ccc(N4CCOCC4)cc3c2=O)CC1	KLK7 zymogen act 53
Cc1c(C)c2cc(Cl)c(O)c(CN3CCCCC3)c2oc1=O	none (no result: DDE Tn6 FP inh, CendR NRP1 mod, KLK7 zymogen act, DDE Tn7 FP inh)
CCOC(=O)c1cc(NC(=O)Nc2cc(C)ccn2)c(C)nc1C	CRFR2-BP antag 113.3
CN1[C@@H](Cc2ccccc2)COc2cccc(N3CCCC3)c2S1(=O)=O	none (no result: CendR NRP1 mod, CRFBP-R2 agonist, CRFR2-BP antag)
Cc1ccccc1NC1=C/C(=N\S(=O)(=O)c2ccc(C(=O)O)cc2)c2ccccc2C1=O	CendR NRP1 mod 24.1
COCCCNC(=S)NC1CC2CCC(C1)N2Cc1ccccc1 (stereo not drawn)	CendR NRP1 mod 48
COC(=O)C(NC(=O)c1ccc(F)cc1)(Nc1ncc(S(=O)(=O)c2ccc([N+](=O)[O-])cc2)s1)C(F)(F)F (stereo not drawn)	CRFR2-BP antag 58
COc1cccc(CN(C)C(=O)c2cccc(S(=O)(=O)N3CCN(c4ccccc4)CC3)c2)c1OC	CRFR2-BP antag 117
O=c1oc(-c2ccccc2)cc2ccccc12	none (no result: CRFBP-R2 agonist, CRFR2-BP antag)
CNc1nc(-c2ccc3c(c2)CCN3C(=O)CC(C)(C)C)c(C)s1	none
S=C(Nc1ccccc1)OC1CCC12CCC(c1ccccc1)CC2 (stereo not drawn)	none (no result: CendR NRP1 mod, CRFBP-R2 agonist, CRFR2-BP antag)
CC(C)CC[n+]1ccccc1/C=C/c1ccc(N(C)C)cc1	CRFBP-R2 agonist 50.7
C#CCOCCOCCOCCNc1nc(N2CCOCC2)nc(N2CCN(C(=O)[C@H](CCC(=O)O)n3cc(C(N)CC(C)C)nn3)CC2)n1 (stereo partly drawn)	none (no result: CendR NRP1 mod, CRFBP-R2 agonist, KLK7 zymogen act, CRFR2-BP antag)
CCc1cc2c(nc1CC)CCCN2Cc1ccccc1C(F)(F)F	none (no result: CendR NRP1 mod, CRFBP-R2 agonist, CRFR2-BP antag)
O=S(=O)(c1ccc(F)cc1)c1nc(-c2ccccc2)oc1N1CCOCC1	none
COc1ccc(C(=O)/C=C/c2ccc(N(C)C)cc2)c(OC)c1	CRFBP-R2 agonist 103
O=C(Nc1ccc(Oc2ccccc2)nc1)C1CCN(Cc2ccccc2)CC1	none
Cc1ccc(Nc2ccc(C(=O)O)cc2N)cc1	CRFR2-BP antag 56 (no result: CendR NRP1 mod)
CCOc1cc(C(=S)N2CCOCC2)ccc1OS(=O)(=O)c1ccc(OC)cc1	CendR NRP1 mod 30
CC(C)(C)C(=O)NC(=S)NNC(=O)c1sc2ccccc2c1Cl	CRFBP-R2 agonist 226 (no result: DDE Tn6 FP inh, KLK7 zymogen act, DDE Tn7 FP inh)
CCc1ccc(S(=O)(=O)/N=C2\C=C(NS(=O)(=O)c3ccccc3)C(=O)c3ccccc32)cc1	none
CCCC(=O)N1CCc2cc(-c3nc(N)sc3C)ccc21	CRFR2-BP antag 51
Cn1c(-c2sc3cc(C(F)(F)F)cnc3c2-c2cccnc2)n[nH]c1=S	none
CC(C)c1ccc(OCC(=O)NCc2ccccc2)cc1	CendR NRP1 mod 52
COc1cccc(C(=O)NCCS(=O)(=O)N2CCN(c3ccccc3)CC2)c1OC	CendR NRP1 mod 25
Cc1cccc(C(C)C)c1-n1nnnc1-c1ccccc1	CRFR2-BP antag 54
O=C(NNC(=S)NC1CCCCC1)c1sc2ccccc2c1Cl	none
C=C1CCN([C@@H](CC(C)C)C(=O)NCc2ccccc2)S(=O)(=O)c2ccccc21	CendR NRP1 mod 27
COc1ccc(C(c2ccc(OC)cc2)N2CCN(C(=O)c3noc(C)c3[N+](=O)[O-])CC2)cc1	none (no result: CendR NRP1 mod, CRFBP-R2 agonist, KLK7 zymogen act, CRFR2-BP antag)
C[C@H](O)[C@@H]1CN2CCc3ccc(N4CCOCC4)cc3[C@@H]2C[C@@H]1N(C)C(=O)c1cccc(Cl)c1	none (no result: CendR NRP1 mod, CRFBP-R2 agonist, CRFR2-BP antag)
CCN(c1ccccc1)c1nc(C#N)nc(N(CC)c2ccccc2)n1	CRFR2-BP antag 83
CC(C)CN(C(=O)c1cc(Cl)nc2ccccc12)C1CCS(=O)(=O)C1 (stereo not drawn)	none

Bioassay records deposited in PubChem BioAssay by several laboratories.
